Screening data from PubChem BioAssay.
Cneo AK release: Cryptococcus neoformans cell lysis inducers, primary screen, AK release luminescence, single concentration | C. neoformans lysis, adenylate kinase release luminescence, 4 h; normalised: neutral wells 0, clomiphene wells 100 | 360,000 tested, 0.2% active | AID 651654, 2012 | lysis activity, % at 15 µM;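 active means mean lysis activity across replicates of at least 80%, whatever share of replicates individually reach that level; inactive means mean lysis activity below 80%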
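read-out = cell lysis signal | test system = log-phase Cryptococcus neoformans yeast cells | input = cells at 5 × 10^6 per mL | medium = fresh YPD growth medium | signal = luminescent adenylate kinase detection reagent | timing = 4 h at 37 °C static, read 1 h later | dosing = single dose | controls = Clomiphene as positive lysis control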
CFTR F508del cor: F508del CFTR correction, initial screen, CFBE line, single point | CFBE cells, YFP halide quenching; stimulated with forskolin plus potentiator P3; % fluorescence drop versus neutral controls | activity (quench increase), % at 7.58 µM | 350,000 tested, 0.36% active;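 active means mean added fluorescence quench of at least 8% versus neutral control, with both replicates also reaching 8%; inconclusive means only one of the mean or replicate conditions met; inactive means mean below 8% and not both replicates reaching 8%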;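 further: cells transiently co-express mutant CFTR-F508del with the halide-sensitive YFP; corrector assay measuring rescue of mutant channel to the surface after 24 h compound exposure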
miR-122 sensor: miR-122 Renilla sensor signal increase in Huh7, primary screen, miR-122 inhibitor project, cell-based, single point, plate reader; Huh7 miR-122 Renilla luciferase sensor, 48 h; neutral wells = 0, positive control = 100; 340,000 tested, 0.3% active; activation (reporter increase), % at 12.5 µM;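 active means mean replicate activation score at least 90 and every replicate individually at or above 90; inconclusive means only one of the two criteria met; inactive means neither criterion met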;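 further: higher luciferase means less miR-122 activity so hits act as miR-122 inhibitors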
GSIS activator: GLuc luminescence reporter in INS-1E cells, primary screen for activators of glucose-dependent secretion of insulin. INS-1E GLuc reporter insulin secretion, 2-3 h. activation, % at 16.6 µM. 370,000 tested, 0.61% active. AID 743287, 2014;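 active means lowest replicate activation of at least 40%, so every replicate reaches that level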
HIV Env fusion: inhibitors of HIV-1 Env-driven cell-cell fusion, primary screen, HeLa-JRFL effector, CEM21 target cells, luciferase | 360,000 tested, 1.1% active | inhibition, % at 12.3 µM | AID 651610, 2012;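 active means mean replicate inhibition score of at least 50 and every replicate individually at or above 50; inconclusive means only one of the two criteria met; inactive means mean below 50 and not all replicates reaching 50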
Ecoli rRNA inh: reduced GFP signal of wild-type E. coli, primary screen, bacterial rRNA inhibitor project, GFP/RFP fluorescence, OD600, single point; GFP signal change (wild-type ribosome), % (test concentration not listed); 350,000 tested, 1.6% active; AID 720706, 2013; E. coli WT GFP vs humanized-ribosome RFP mutants, 24 h; stronger effect = lower value; DMSO median 0, no signal -100;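 active means significant combined selectivity score with lowered wild-type GFP, culture density cut under 30%, mutant RFP and density less affected; inactive means any of these conditions unmet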
Numbers stand for hits; . = inactive; ? = inconclusive; / = not tested or not shown; [ ] = remark or other dose. In the library only some 3.1% were active in any assay of this set; here they are far more common.

SMILES | Cneo AK release | CFTR F508del cor | miR-122 sensor | GSIS activator | HIV Env fusion | Ecoli rRNA inh
CCN(C[C@H]1[C@H](c2ccccc2)[C@@H](CO)N1C(C)=O)C(=O)NC(C)C | . | . | . | . | / | .
COc1ccccc1-c1ccc([C@H]2[C@H](C#N)N(C(=O)C3CC3)[C@H]2CO)cc1 | 81.0 | . | / | . | . | .
COCC(=O)N1CCC2(CC1)CN(S(C)(=O)=O)[C@@H](CO)c1c2c2ccc(OC)cc2n1C | / | / | / | . | / | .
Cc1ccc(-c2cc(C(=O)NCc3ccccn3)c3ccccc3n2)cc1 | . | / | / | / | / | /
S=c1[nH]nc(-c2cc(-c3ccccn3)nc3ccccc23)o1 | / | . | / | . | . | .
COc1cccc(NC(=O)N(C)C[C@@H]2OCc3cnnn3CCCC(=O)N([C@H](C)CO)C[C@H]2C)c1 | . | . | . | . | / | .
O=C(C[C@H]1C[C@@H]2c3cc(NC(=O)Nc4ccc(C(F)(F)F)cc4)ccc3O[C@@H]2[C@H](CO)O1)NCc1ccccn1 | . | . | . | . | . | .
Cc1ccc(C)c(CSc2nc3[nH]ncc3c(=O)[nH]2)c1 | / | 16 | / | . | . | .
O=C(N[C@H](c1cccc(Br)c1)[C@@H]1CCCC=C1c1ccccc1)C(F)(F)F | / | . | / | / | 67.0 | .
CNC(=O)c1ccsc1NC(=O)c1ccc(Cl)s1 | . | . | . | . | . | -28.4
Cc1ccc(-c2ccc3c(c2)O[C@@H](CN(C)Cc2ccc(F)cc2)[C@@H](C)CN([C@H](C)CO)S3(=O)=O)cc1 | 83 | . | . | . | / | .
C[C@H](CO)N1C[C@H](C)[C@H](CN(C)C(=O)C2CCCCC2)Oc2cc(Br)ccc2S1(=O)=O | / | . | . | . | 55[16.7 µM] | .
O=C(NC(=S)Nc1ccccc1N1CCN(C(=O)c2ccccc2)CC1)c1ccccc1F | . | . | / | . | 58 | .
CCC(=O)N1[C@H](CN(CC)C(C)=O)[C@@H](c2ccc(-c3ccccc3)cc2)[C@@H]1CO | . | 8.9 | . | . | / | .
COc1ccc(CSc2ncn[nH]2)cc1[N+](=O)[O-] | / | / | . | 61 | . | /
O=C(C[C@@H]1C[C@@H]2c3cc(NC(=O)NC4CCCC4)ccc3O[C@@H]2[C@H](CO)O1)NCc1ccc(-c2ccccc2)cc1 | . | . | . | . | / | .
Cc1ccc(-c2ccc3c(c2)O[C@@H](CN(C)C(=O)Nc2ccc(F)cc2)[C@@H](C)CN([C@H](C)CO)S3(=O)=O)cc1 | . | 8.5 | . | . | . | .
COCCNC(=S)N(Cc1cc2cc(C)ccc2n2nnnc12)C1CCCC1 | . | . | . | . | 60 | .
Cc1ccc(NC(=S)c2ccc3ccccc3n2)c(C)c1 | . | . | . | 57 | . | .
CC(Sc1nc2ccccc2c(=O)n1C)C(=O)Nc1ccc2c(c1)OCCO2 (centres undefined) | . | 25 | . | . | / | .
CN(C[C@H](Cc1ccccc1)N(C[C@H](Cc1ccccc1)N(CC1(c2ccccc2)CC1)N=O)N=O)N=O | . | . | . | / | 98 | .
Cn1nc(C(=O)Nc2ccc(Cl)c(S(=O)(=O)N3CCOCC3)c2)c2ccccc2c1=O | . | . | . | . | . | .
O=C([C@H]1O[C@@H](n2ccc(=O)[nH]c2=O)[C@H](O)[C@@H]1O)N1CCN(Cc2ccccn2)CC1 | / | . | / | . | 57.2 | .
O=C1CSc2ccc(S(=O)(=O)NCc3ccc(F)cc3)cc2N1 | . | . | . | . | . | .
CNC[C@@H]1Oc2ccc(NC(=O)Cc3cn(C)c4ccccc34)cc2C(=O)N([C@H](C)CO)C[C@@H]1C | . | . | . | . | . | .
SMILES | Cneo AK release | CFTR F508del cor | miR-122 sensor | GSIS activator | HIV Env fusion | Ecoli rRNA inh
COc1ccc(-c2ccc(SCC(=O)Nc3cc(C)on3)nn2)cc1OC | . | / | . | 57 | . | /
COc1ccccc1CNC(=O)C[C@H]1CC[C@H]2[C@@H](COc3ccc(NC(C)=O)cc3C(=O)N2C)O1 | . | . | . | . | . | .
O=C(Nc1ccc(C(F)(F)F)cc1Cl)c1ccc(Cn2cc(Br)cn2)o1 | . | . | . | . | / | .
CCCC(C)NS(=O)(=O)c1ccc(OC)c(C)c1 (centres undefined) | . | / | 153 | / | . | /
O=C1C[C@@H]2C(=O)N(c3ccccc3)C(=O)[C@@H]2[C@@H]2CN(S(=O)(=O)c3ccccc3)[C@@H](c3ccccc3)[C@H]12 | . | . | . | . | / | .
COc1cccc(/C=C2\SC(=O)N(CCC(=O)NNC(=O)c3ccccc3Cl)C2=O)c1 | . | / | . | 97.1 | . | /
C[C@@H]1CCCCO[C@H](CN(C)C(=O)CCCN(C)C)[C@H](C)CN([C@@H](C)CO)C(=O)c2cc(NC(=O)c3ccncc3)ccc2O1 | . | . | . | . | . | .
CCC/C(O)=C1\C(=O)CC(C)(C)CC1=NCc1ccccc1 | / | . | / | / | . | -22
O=C(NC1CCCC1)N1CC2(C1)[C@H](c1ccccc1)[C@@H](CO)N2CC1CCOCC1 | / | . | / | . | / | .
CCN(CC)S(=O)(=O)c1cc(NC(=O)C(C)Nc2ccccc2N2CCOCC2)ccc1C (centres undefined) | . | . | / | . | . | .
Cn1cnc(Sc2ncnc3nc[nH]c23)c1[N+](=O)[O-] | . | . | . | . | . | .
CCC(=O)N1[C@H](CO)[C@@H](c2ccc(-c3cccnc3)cc2)[C@@H]1CN(C)C(C)=O | 104 | . | . | . | / | .
Cn1cnc2nc[nH]c2c1=S | . | 16.0 | . | . | . | /
CCCCCCCCN1C(=O)[C@@H](CC(=O)NCc2cccc3ccccc23)C[C@@]2(C(=O)OC)C1=C[C@H](C(C)(C)C)O[C@@H]2C | / | . | / | . | 63 | .
C[C@@H]1CN([C@@H](C)CO)C(=O)c2cccc(NS(=O)(=O)c3ccc(F)cc3)c2O[C@H]1CN(C)C(=O)Nc1ccc(C(F)(F)F)cc1 | . | . | . | . | . | .
COc1ccc(CN(C)C[C@@H]2OCCCC[C@H](C)Oc3ccc(NC(=O)NC(C)C)cc3C(=O)N([C@@H](C)CO)C[C@@H]2C)cc1 | . | . | . | . | . | .
COC(=O)CSc1nc2c(c(=O)[nH]c(=O)n2C)n1CCC(C)C | . | / | . | / | / | /
O=C(c1cccs1)N1CCN(c2nc3ccccc3s2)CC1 | . | . | / | . | . | .
COC(=O)C1=C(C)N(Cc2ccc(Cl)cc2)C(=S)NC1c1ccc(F)cc1 (centres undefined) | / | . | / | . | . | .
CNC[C@H]1OCCCC[C@H](C)Oc2ccc(NS(=O)(=O)c3cccs3)cc2C(=O)N([C@H](C)CO)C[C@@H]1C | . | . | . | . | . | .
O=[N+]([O-])c1ccc(NC(=S)NCc2ccncc2)cc1 | / | . | / | . | . | -28
